# ChEMBL document CHEMBL3244010, “Isolation, synthesis, and biological activity of five metabolites of danazol” (J Med Chem, 1977)
# Activity calls are given as the source filed them. The rule behind the calls is not given here.
# Columns and labels:
# [1] = test system: Rattus norvegicus; assay: Inhibition of pituitary gonadotropin activity in rat assessed as decrease of number of vaginal estrous days at 50 mg/kg, sc for 14 days; conditions: Pituitary gland
# [2] = test system: Rattus norvegicus; assay: Inhibition of pituitary gonadotropin activity in rat assessed as decrease of ovarian weight at 50 mg/kg, sc for 14 days; conditions: Pituitary gland
# [3] = test system: Rattus norvegicus; assay: Inhibition of pituitary gonadotropin activity in rat assessed as decrease of testicular weight at 100 mg/kg, po for 14 days; format: functional, organism-based; design: dose 100 mg/kg; conditions: Pituitary gland
# In short: (§1)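 Mature male rats were dosed orally at 100 mg/kg in ethanol-oil vehicle for 14 days. Ventral prostate, seminal vesicle and testicular weights were then compared against controls for significance.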
# [4] = test system: Homo sapiens; assay: Drug metabolism in human assessed as metabolite level treated with 800 mg, po of danazol in urine after 24 hrs by TLC analysis; format: ADME, organism-based; conditions: in vivo
# In short: (§2)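 Urine was collected from one subject given 800 mg/day orally for 7 days. Metabolites were isolated from the urine, purified in separate chromatographic systems, and identified against synthetic reference material by UV spectra in methanol and by mass spectra.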
# [5] = test system: Rattus norvegicus; assay: Inhibition of pituitary gonadotropin activity in rat assessed as decrease of ventral prostate weight at 100 mg/kg, po for 14 days; format: functional, organism-based; design: dose 100 mg/kg; conditions: Pituitary gland
# In short: as §1
# [6] = test system: Rattus norvegicus; assay: Inhibition of pituitary gonadotropin activity in rat assessed as decrease of seminal vesicles weight at 100 mg/kg, po for 14 days; format: functional, organism-based; design: dose 100 mg/kg; conditions: Pituitary gland
# In short: as §1
# [7] = test system: Rattus norvegicus; assay: Inhibition of pituitary gonadotropin activity in rat assessed as decrease of ovarian weight at 25 mg/kg, sc for 14 days; conditions: Pituitary gland
# [8] = Drug metabolism in rhesus monkey assessed as metabolite level in urine treated with at 50 mg/kg, po bid of danazol after 24 hrs by TLC analysis; format: ADME, organism-based, Macaca mulatta; design: dose 50 mg/kg, route oral; conditions: in vivo
# [9] = test system: Rattus norvegicus; assay: Inhibition of pituitary gonadotropin activity in rat assessed as decrease of number of vaginal estrous days at 25 mg/kg, sc for 14 days; conditions: Pituitary gland
# [10] = test system: Rattus norvegicus; assay: Inhibition of pituitary gonadotropin activity in rat assessed as decrease of ovarian weight at 20 mg/kg, sc for 14 days; conditions: Pituitary gland
# [11] = Drug metabolism in rhesus monkey assessed as 17-hydroxy-17alpha-pregn-4-en-20-yn-3-one level in urine at 50 mg/kg, po bid after 24 hrs by TLC analysis; format: ADME, organism-based, Macaca mulatta; design: dose 50 mg/kg, route oral; conditions: in vivo
# [12] = test system: Homo sapiens; assay: Drug metabolism in human assessed as 6beta,17-dihydroxy-2alpha-(hydroxymethyl)-17alpha-pregn-4-en-20-yn-3-one level in urine at 800 mg, po after 24 hrs by TLC analysis; format: ADME, organism-based; conditions: in vivo
# In short: as §2
# [13] = test system: Homo sapiens; assay: Drug metabolism in human assessed as 17-hydroxy-2alpha-(hydroxymethyl)-17apregn-4-en-20-yn-3-one level in urine at 800 mg, po after 24 hrs by TLC analysis; format: ADME, organism-based; conditions: in vivo
# In short: as §2
# [14] = test system: Homo sapiens; assay: Drug metabolism in human assessed as 6beta,17-dihydroxy-2-(hydroxymethyl)-17alpha-pregna-1,4-dien-20-yn-3-one level in urine at 800 mg, po after 24 hrs by TLC analysis; format: ADME, organism-based; conditions: in vivo
# In short: as §2
# [15] = test system: Rattus norvegicus; assay: Inhibition of pituitary gonadotropin activity in rat assessed as decrease of number of vaginal estrous days at 20 mg/kg, sc for 14 days; conditions: Pituitary gland
# [16] = test system: Homo sapiens; assay: Drug metabolism in human assessed as 17-hydroxy-2-(hydroxymethyl)-17alpha-pregna-1,4-dien-20-yn-3-one level in urine at 800 mg, po after 24 hrs by TLC analysis; format: ADME, organism-based; conditions: in vivo
# In short: as §2
Drug metabolism [4],Drug metabolism [11],Drug metabolism [12],Drug metabolism [13],Drug metabolism [14],Drug metabolism [16],SMILES,inhibition [1],inhibition [2],inhibition [3],inhibition [5],inhibition [6],inhibition [7],Drug metabolism [8],inhibition [9],inhibition [10],inhibition [15]
metabolite_detected,,,,,,C#C[C@]1(O)CC[C@H]2[C@@H]3C[C@@H](O)C4=CC(=O)C(CO)=C[C@]4(C)[C@H]3CC[C@@]21C,inactive,inactive,inactive,inactive,inactive,,,,,
metabolite_detected,,,,,,C#C[C@]1(O)CC[C@H]2[C@@H]3C[C@@H](O)C4=CC(=O)[C@H](CO)C[C@]4(C)[C@H]3CC[C@@]21C,inactive,inactive,inactive,inactive,inactive,,,,,
,,,,,,C#C[C@]1(O)CC[C@H]2[C@@H]3CCC4=CC(=O)CC[C@]4(C)[C@H]3CC[C@@]21C [ETHISTERONE],,,inactive,inactive,inactive,inactive,metabolite_detected,inactive,,
metabolite_detected,,,,,,C#C[C@]1(O)CC[C@H]2[C@@H]3CCC4=CC(=O)[C@H](CO)C[C@]4(C)[C@H]3CC[C@@]21C,inactive,inactive,inactive,inactive,inactive,,,,,
metabolite_detected,,,,,,C#C[C@]1(O)CC[C@H]2[C@@H]3CCC4=CC(=O)C(CO)=C[C@]4(C)[C@H]3CC[C@@]21C,,,inactive,inactive,inactive,inactive,,inactive,,
,metabolite_detected,metabolite_detected,metabolite_detected,metabolite_detected,metabolite_detected,C#C[C@]1(O)CC[C@H]2[C@@H]3CCC4=Cc5oncc5C[C@]4(C)[C@H]3CC[C@@]21C [DANAZOL],,,Active,Active,Active,,,,Active,Active
